ZTA DNA inh: counter-screen for EBNA-1 inhibitors: inhibitors of Epstein-Barr virus ZTA; P03206; ZTA-DNA binding, fluorescence polarization; inhibition, % at 11 µM; hit rate 0.15% among 320,000; AID 2234; in the data active = inhibition above about 33%
Target sequence (P03206 whole entry, looked up): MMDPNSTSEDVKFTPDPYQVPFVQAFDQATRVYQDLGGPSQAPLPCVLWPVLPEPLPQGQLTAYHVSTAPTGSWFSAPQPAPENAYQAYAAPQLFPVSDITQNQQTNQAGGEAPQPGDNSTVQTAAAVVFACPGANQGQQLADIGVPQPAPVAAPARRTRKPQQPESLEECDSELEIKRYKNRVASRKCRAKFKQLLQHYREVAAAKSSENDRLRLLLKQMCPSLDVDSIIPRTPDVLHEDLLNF
FID counter: displaces DNA intercalator in HCV helicase counter-screen. DNA fluorescent intercalator displacement, fluorescence. inhibition, % at 7.9 µM. hit rate 0.17% among 290,000. AID 1845; in the data active = inhibition above about 37%;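 note: 0% = vehicle and 100% = reference compound; higher means more ethidium bromide displaced from hairpin DNA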
FGF22 binding: shifts melting point of recombinant human FGF22 | Q9HCT0 | recombinant FGF22 thermal shift, SYPRO orange fluorescence; percent of sucrose octasulfate shift, DMSO zero | activity (Tm shift, normalised), % at 9.99 µM | hit rate 1.5% among 340,000 | AID 651658;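 active = mean Tm shift, scaled 0 neutral to 100 positive control, at about 1.3% or above, every replicate too, limit read from the data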
Target sequence (Q9HCT0 whole entry, looked up): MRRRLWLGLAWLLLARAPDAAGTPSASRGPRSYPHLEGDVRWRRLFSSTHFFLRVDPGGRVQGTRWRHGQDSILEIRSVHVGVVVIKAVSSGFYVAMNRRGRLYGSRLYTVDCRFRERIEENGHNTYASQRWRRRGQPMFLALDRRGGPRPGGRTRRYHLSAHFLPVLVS
NR3A LBD binder: NR3A (human) ligand-binding domain modulation. NR3A LBD differential scanning fluorimetry, Tm shift; 0% = protein alone, 100% = glycine-bound protein. hit rate 2.5% among 340,000. Tm shift relative to glycine control, % at 25 µM;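 active = melting temperature shift of at least 10% of the positive control shift, at one fixed dose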
NS3 helicase inh: inhibitors of Hepatitis C virus NS3 helicase. NS3 helicase DNA unwinding, Cy5 molecular beacon fluorescence. inhibition, % at 10.9 µM. hit rate 0.56% among 290,000;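 active = inhibition above the mean of all tested compounds plus 3 SD, set per campaign, cut at about 35% in these data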;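 note: 0% = DMSO wells and 100% = thioflavine S control wells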
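Compound dosing – single dose, 10.9 µM nominal final, DMSO 0.8% final · System – NS3 helicase fragment of HCV · Buffer or medium – MOPS pH 6.5, MgCl2, DTT, Tween20, BSA · Signal – Cy5 beacon fluorescence read at start and 1 h · Also added – annealed dual-labelled DNA beacon duplex, ATP-started · Schedule – 1 h at 25 °C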
EBNA-1 inhibitor: blocks EBNA-1 binding to DNA; EBNA-1 DNA binding, fluorescence polarization; inhibition, % at 14.8 µM; hit rate 0.34% among 300,000; AID 1950; in the data active = inhibition above about 28%
The depositor's hits bear a star; . = no result shown. Shown are actives, neighbours in structure and some others; about 3.6% of the full set was active somewhere.

SMILES	ZTA DNA inh	FID counter	FGF22 binding	NR3A LBD binder	NS3 helicase inh	EBNA-1 inhibitor
CCc1ccc(-c2cc(C(=O)N/N=C/c3ccco3)[nH]n2)cc1	13	-16	43*	5	-8	-1
CCCCSc1nc2c([nH]1)c(=S)n(C)c(=O)n2C	.	.	0	0	.	.
Cc1cccc(S(=O)(=O)N2CCCCN3[C@H](CO)[C@@H](c4ccc(C#C[C@H](C)O)cc4)[C@@H]3C2)c1	.	.	0	.	.	.
COc1ccc(S(=O)(=O)N(C)C[C@H]2OCCCC[C@@H](C)Oc3ccc(NC(=O)Nc4ccccc4)cc3C(=O)N([C@@H](C)CO)C[C@H]2C)cc1	.	.	0	.	.	.
CS(=O)(=O)N(CC(=O)NCC1CCCO1)c1cccc(Cl)c1 (stereo not given)	-6	-6	44*	3	2	-7
CCOC(=O)c1ccc(NC(=S)NCCc2ccccc2F)cc1	-5	-10	44*	11*	-11	3
N/C(Cc1ccc([N+](=O)[O-])cc1)=N\OC(=O)c1ccccc1Br	-5	3	.	12*	-10	8
S=C(Nc1ccc(Cl)c(Cl)c1)NC1CCCCC1	-12	1	0	23*	25	-1
CCOc1ccc2nc(NS(=O)(=O)c3ccc(NC(C)=O)cc3)sc2c1	-12	-7	.	-3	2	-4
COc1ccc(NC(=O)Cn2nnc(C(=O)NCc3cccs3)c2N)cc1OC	-8	-10	0	0	1	-16
C[C@H]1CN([C@@H](C)CO)C(=O)c2cc(NC(=O)C3CC3)ccc2O[C@H]1CN(C)S(=O)(=O)c1cn(C)cn1	.	.	0	.	.	.
O=C(NNC(=O)c1cccc2ccccc12)c1cccc(Cl)c1	.	.	0	12*	.	.
CCOc1cc(/C=N/NC(=O)c2nn(C)cc2Br)ccc1OCc1ccccc1	10	-3	.	10*	-5	-3
O=C(/C=C/c1ccc(NC(=O)c2ccccc2-c2ccccc2C(=O)O)cc1)c1ccccc1	41*	-5	0	-5	26	3
CCCNC(=O)N(C)C[C@@H]1Oc2ncc(C#CC3(O)CCCC3)cc2C(=O)N([C@H](C)CO)C[C@@H]1C	.	.	0	.	.	.
O=C(N/N=C/c1cccs1)c1c[nH]c2ccccc12	0	4	.	14*	9	-6
O=C(N[C@H]1CC[C@H](CCNC(=O)c2ccccc2F)O[C@@H]1CO)c1cnccn1	.	.	1	.	.	.
Cc1ccc(S(=O)(=O)Oc2ccc(/C=C(/NC(=O)c3ccccc3)C(=O)O)cc2)cc1	6	-26	0	11*	18	-4
COc1ccc(C(=O)N/N=C/c2ccc(OC(=O)c3cccc4ccccc34)c([N+](=O)[O-])c2)cc1	-16	0	0	12*	1	-6
Cc1noc(C)c1NC(=O)Nc1cccc2c1O[C@@H](CN(C)C(=O)NC1CCCCC1)[C@@H](C)CN([C@@H](C)CO)C2=O	.	.	0	.	.	.
O=C(Nc1ccc(NC(=O)c2cccs2)cc1)c1ccc(Br)o1	-17	-3	.	24*	-2	-9
S=C(NCc1ccccc1)NCc1ccc(CNC(=S)NCc2ccccc2)cc1	7	6	.	20*	-12	-1
CC(C)(Oc1ccc(Br)cc1Cl)C(=O)Nc1ccon1	-2	-27	0	13*	15	5
Cc1ccc(S(=O)(=O)NC(=O)COc2ccc([N+](=O)[O-])cc2)cc1	-1	-10	0	17*	1	0
O=C(COc1ccc(F)cc1)NNC(=O)Cn1ccc(C(F)(F)F)n1	.	.	0	-1	.	.
SMILES	ZTA DNA inh	FID counter	FGF22 binding	NR3A LBD binder	NS3 helicase inh	EBNA-1 inhibitor
O=C(COCc1ccccc1)N[C@@H]1c2ccccc2CC[C@@H]1OCc1ccccc1	.	.	0	17*	.	.
CCC1CCCCN1C(=O)CCc1nnc(C2CCCCC2)o1 (stereo not given)	10	-20	43*	-1	2	10
Cc1cc(C(=O)CN2C(=O)NC3(CCCc4sccc43)C2=O)c(C)n1-c1ccccc1 (stereo not given)	9	-5	.	15*	-4	10
COc1ccc(S(=O)(=O)Nc2ccc3c(c2)C(=O)N([C@@H](C)CO)C[C@H](C)[C@H](CN(C)C(=O)C2CCCCC2)OCCCC[C@@H](C)O3)cc1	.	.	0	.	.	.
O=C(Nc1ccc2c(c1)OCCO2)Nc1ccc2c(c1)OCO2	14	0	0	-38	3	1
C[C@H](CO)N1C[C@H](C)[C@@H](CN(C)CC2CCCC2)Oc2ncc(-c3ccc(C#N)cc3)cc2C1=O	.	.	0	.	.	.
CCCCn1c(/N=C/c2c[nH]c3ccccc23)nc2ccccc21	-2	17	.	23*	5	-3
Oc1ccccc1C1CC(c2cccs2)=NC(c2ccc(Cl)cc2)N1 (stereo not given)	4	7	1	10*	21	2
C[C@@H]1CN([C@@H](C)CO)C(=O)c2cccc(NC(=O)c3cnccn3)c2O[C@@H]1CN(C)S(=O)(=O)c1cccs1	.	.	0	.	.	.
CCN(C(=O)CSc1nnc(-c2ccc(F)cc2)n1C)C1CCS(=O)(=O)C1 (stereo not given)	.	.	43*	-1	.	.
O=c1c2cc(N3CCOCC3)ccc2[nH]c(=S)n1Cc1ccc(Cl)cc1	4	-3	.	38*	0	3
COc1ccccc1NC(=O)c1ccc(NC(=O)CN(C)Cc2ccccc2F)cc1	-8	-6	43*	-8	-7	-1
CCC(=O)Nc1cccc(-c2nc3ccc(C)cc3o2)c1	-20	-24	0	-3	0	-8
O=C(N/N=C/C=C\c1ccco1)c1cccs1	-4	-5	44*	-1	5	1
Cc1ccc(S(=O)(=O)N(C)C[C@H]2Oc3ccc(NS(=O)(=O)c4ccc(F)cc4)cc3C(=O)N([C@H](C)CO)C[C@@H]2C)cc1	.	.	0	.	.	.
CCCCOC(=O)c1ccc(NC(=O)Nc2ccc(OC)c(OC)c2)cc1	-5	-14	.	19*	-17	-5
Cc1ccc(S(=O)(=O)N(C)C[C@@H]2Oc3ccc(NS(=O)(=O)c4ccccc4)cc3C(=O)N([C@H](C)CO)C[C@@H]2C)cc1	.	.	0	.	.	.
COc1ccc(/C=N/NC(=O)c2cc(C)oc2C)cc1OCc1ccccc1	-3	-29	0	-11	1	8
CO[C@H]1CN(C)C(=O)c2cc(NS(=O)(=O)c3ccccc3Cl)ccc2OC[C@H](C)NC[C@H]1C	.	.	0	.	.	.
COc1ccc(NC(=O)N(C)C[C@H]2Oc3ccc(NC(=O)Nc4ccc5c(c4)OCO5)cc3C(=O)N([C@@H](C)CO)C[C@@H]2C)cc1	.	.	0	.	.	.
Cc1ccccc1NC(c1cccc(Cl)c1)c1nnnn1C1CCCCC1 (stereo not given)	2	-6	0	13*	5	3
CS(=O)(=O)C1=NN2C(=N)/C(=C\c3ccc(OC(=O)c4ccco4)cc3)C(=O)N=C2S1	9	-15	0	0	12	18
Cc1c(C(=O)c2ccc(F)cc2F)c2ccccn2c1CCc1ccccn1	.	.	0	.	.	.
